The results in this text go back to ChEMBL document CHEMBL1126008, “Decorporation of aged americium deposits by oral administration of lipophilic polyamino carboxylic acids” (1992).

For experiment [1], the system named is Canis familiaris. The experiment in a line: In vitro elimination of Pu (given as citrate) from in vivo tagged canine liver cytosol after administration of the compound; value expressed as following filtrate to residue activity. The class given is functional, Canis lupus familiaris. In a few lines:
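Liver homogenate in 0.25 M sucrose from a dog injected with Pu-citrate 7 days before sacrifice. Spun 20 min at 40000g to give cytosol, which was dialyzed against 50 mM TRIS-HCl. Cytosol mixed 1:1 with 4 mM compound (stock) in 0.1 M TRIS-HCl, pH 7.5, 270–300 mOsm. Incubated 2 h at 40 °C, then pressure-filtered through a 10000 Da cutoff. Read-out: Pu filtrate/residue ratio; control had no compound.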

The species named for experiment [2] is Rattus norvegicus. Description: Percent retention in rat visera was measured in situ using intestinal tied-loop technique. Format: functional, organism-based.
Experiment [3] concerns Rattus norvegicus. The experiment in a line: Reduction in carcass 241Am after daily feeding of 200 uM of the compound/kg of body weight to rats for 10 days. Format: functional. A digest of the protocol: (§1)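 Sprague-Dawley rats aged 60 days, nine per group. ²⁴¹Am in citrate buffer pH 3.5 given as a single jugular iv injection. From one week later, compound given at 50 μmol/rat (about 200 μmol/kg) in a daily 25 g chow ration for 10 days; untreated controls. Tissues counted for ²⁴¹Am at necropsy. Reduction = […]. p values given.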

Experiment [4] deals with Rattus norvegicus. Description: Reduction in whole body 241Am after daily feeding of 200 uM of the compound/kg of body weight to rats for 10 days. The class given is functional. A digest of the protocol: as §1
For experiment [5], the species on record is Rattus norvegicus. The experiment in a line: Percent retention in rat liver was measured in situ using intestinal tied-loop technique. Format: functional, organism-based.
Experiment [6] deals with Rattus norvegicus. The experiment in a line: Reduction in one kidney 241AM after daily feeding of 200 uM of the compound/kg of body weight to rats for 10 days. The class given is functional. A digest of the protocol:
as §1

For experiment [7], the species on record is Rattus norvegicus. Description: Percent retention in rat lumen was measured in situ using intestinal tied-loop technique. Format: functional, organism-based.
The subject of experiment [8] is Rattus norvegicus. The experiment in a line: Weight gain after daily feeding of 200 uM of the compound/kg of body weight to rats for 10 days. Format: functional. In a few lines:
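Sprague-Dawley rats aged 60 days, nine per group, given ²⁴¹Am iv (jugular, citrate pH 3.5) one week before feeding began. Compound given at 50 μmol/rat (about 200 μmol/kg) daily in 25 g chow for 10 days; untreated controls. Weight gain over the feeding period reported as mean ± deviation.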

Experiment [9] concerns Rattus norvegicus. Description: Reduction in both femora 241Am after daily feeding of 200 uM of the compound/kg of body weight to rats for 10 days. Format: functional. In a few lines:
as §1

For experiment [10], the species on record is Rattus norvegicus. Description: Percent retention in rat carcass was measured in situ using intestinal tied-loop technique. The class given is functional, organism-based.
Experiment [11] has as its system Rattus norvegicus. Description: Reduction in liver 241Am after daily feeding of 200 uM of the compound/kg of body weight to rats for 10 days. The class given is functional. In a few lines: as §1
The species entered for experiment [12] is Rattus norvegicus. Description: Percent retention in rat gut section was measured in situ using intestinal tied-loop technique. Format: functional, organism-based.

Take `CCCCCCCCN(CCN(CCN(CCN(CC(=O)O)CC(=O)O)CC(=O)O)CC(=O)O)CC(=O)O`: in experiment [1], the Activity was determined as 0.16.

Consider `CCCCCCCCCCCCN(CCN(CCN(CCN(CC(=O)O)CC(=O)O)CC(=O)O)CC(=O)O)CC(=O)O`, for which the Retention in experiment [2] worked out at 4%; in experiment [5], 3%; in experiment [7], 73%; in experiment [10], 20%; in [12] it was 73%. Moreover, the Reduction in experiment [3] was found to be 20%; in [4], 29%; in experiment [6], 23%; in experiment [9], 17%; in experiment [11], 71%. Also, the Activity in experiment [1] amounted to 0.26. Moreover, in [8], the Weight came out at 55.7 g.

For `CCCCCCCCCCCCCCCCCCCCCCN(CCN(CCN(CCN(CC(=O)O)CC(=O)O)CC(=O)O)CC(=O)O)CC(=O)O`, the Reduction in experiment [3] came out at 37%; in experiment [4], 44%; in experiment [6] it was 26%; in experiment [9] it was 32%; in [11], 89%. Moreover, the Weight in experiment [8] is given as 70.2 g.
